ChEMBL document CHEMBL4007456, “Heterocyclyl Tetracyclines. 1. 7-Trifluoromethyl-8-Pyrrolidinyltetracyclines: Potent, Broad Spectrum Antibacterial Agents with Enhanced Activity against Pseudomonas aeruginosa” (2017)
Converted amounts (≈) assume the structure as drawn.

How the values were obtained:
Assay type in all cases: functional
Proteus mirabilis = assay: Antibacterial activity against gram-negative Proteus mirabilis PM385 by CLSI method
Summary of the method: (§1)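 Broth microdilution MIC per CLSI in cation-adjusted Mueller Hinton broth, prepared fresh and held at 4 °C. Defibrinated horse blood added where appropriate. Compounds serially diluted in sterile deionized water. Strains from ATCC unless otherwise noted. Runs accepted when comparator antibiotics fell within QC ranges for ATCC quality control strains.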

Pseudomonas aeruginosa [1] = assay: Antibacterial activity against Pseudomonas aeruginosa PA1145 in BALB/c mouse model of lung infection assessed as reduction in log10CFU per gram of lung at 5 mg/kg, iv bid administered 2 to 12 hrs of post-infection measured after 24 hrs relative to untreated control
Summary of the method: (§2)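 Female BALB/c mice, 18 to 20 g, infected intranasally under light anesthesia with ~ 2 x 10^7 CFU/mouse of P. aeruginosa PA1145 (cystic fibrosis isolate) in 0.05 mL. Treatment at 2 and 12 h post-infection, IV, or intranasally for tobramycin; n = 6 per group. Lungs harvested 24 h after treatment began, homogenized, plated on MacConkey medium, incubated overnight at 37 °C in 5% CO2. CFU per gram lung compared with T = 24 h untreated control.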

Pseudomonas aeruginosa [2] = assay: Antibacterial activity against gram-negative Pseudomonas aeruginosa PA555 by CLSI method; summary of the method: as §1
Escherichia coli [3] = assay: Antibacterial activity against gram-negative Escherichia coli EC155 harboring tet(A) by CLSI method
Summary of the method: (§3)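 CLSI broth microdilution MIC in fresh cation-adjusted Mueller Hinton broth, supplemented with defibrinated horse blood where appropriate. Compounds serially diluted in sterile deionized water. Runs accepted when comparator antibiotics against ATCC quality-control strains fell within recommended ranges.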

Pseudomonas aeruginosa [4] = assay: Antibacterial activity against Pseudomonas aeruginosa PA694 in CD-1 mouse model of thigh infection assessed as reduction in log10CFU per gram of thigh at 5 mg/kg, iv bid administered 2 to 12 hrs of post-infection measured after 24 hrs relative to untreated control
Summary of the method: (§4)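 Groups of 5 female specific-pathogen-free CD-1 mice, 22 ± 2 g. Right thigh inoculated intramuscularly with 3-5 x 10^6 CFU/mouse of P. aeruginosa PA694 (UTI isolate). Dosed IV at 5, 15 or 40 mg/kg at 2 and 12 h post-infection. Thigh muscle harvested at 24 h post-infection, homogenized in PBS (pH 7.4), plated on Brain Heart Infusion agar + 0.5% charcoal. Log10 CFU per gram thigh compared with 24 h untreated control.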

Pseudomonas aeruginosa [5] = assay: Antibacterial activity against Pseudomonas aeruginosa PA1145 in BALB/c mouse model of lung infection assessed as reduction in log10CFU per gram of lung at 40 mg/kg, iv bid administered 2 to 12 hrs of post-infection measured after 24 hrs relative to untreated control; summary of the method: as §2
Enterococcus faecalis = assay: Antibacterial activity against gram-positive Enterococcus faecalis EFs327 harboring tet(M) by CLSI method; summary of the method: as §3
[6] = system: Stenotrophomonas maltophilia; assay: Antibacterial activity against gram-negative Stenotrophomonas maltophilia SM256 by CLSI method; summary of the method: as §1
Pseudomonas aeruginosa [7] = assay: Antibacterial activity against Pseudomonas aeruginosa PA694 in CD-1 mouse model of thigh infection assessed as reduction in log10CFU per gram of thigh at 15 mg/kg, iv bid administered 2 to 12 hrs of post-infection measured after 24 hrs relative to untreated control; summary of the method: as §4
Pseudomonas aeruginosa [8] = assay: Antibacterial activity against Pseudomonas aeruginosa PA1145 in BALB/c mouse model of lung infection assessed as reduction in log10CFU per gram of lung compound administered intranasally as bid for 2 to 12 hrs of post-infection measured after 24 hrs; summary of the method: as §2
Escherichia coli [9] = assay: Antibacterial activity against gram-negative Escherichia coli EC107 by CLSI method; summary of the method: as §1
Burkholderia cenocepacia = assay: Antibacterial activity against gram-negative Burkholderia cenocepacia BC240 by CLSI method
Summary of the method: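 Defibrinated horse blood added where appropriate. Compounds serially diluted in sterile deionized water. Strains from ATCC unless otherwise noted. Runs accepted when comparator antibiotics fell within QC ranges for ATCC quality control strains.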

Staphylococcus aureus [10] = assay: Antibacterial activity against gram-positive Staphylococcus aureus SA161 harboring tet(M) by CLSI method; summary of the method: as §3
Pseudomonas aeruginosa [11] = assay: Antibacterial activity against Pseudomonas aeruginosa PA694 in CD-1 mouse model of thigh infection assessed as reduction in log10CFU per gram of thigh administered intranasally as bid for 2 to 12 hrs of post-infection measured after 24 hrs
Pseudomonas aeruginosa [12] = assay: Antibacterial activity against Pseudomonas aeruginosa PA1145 in BALB/c mouse model of lung infection assessed as reduction in log10CFU per gram of lung at 15 mg/kg, iv bid administered 2 to 12 hrs of post-infection measured after 24 hrs relative to untreated control; summary of the method: as §2
Klebsiella pneumoniae = assay: Antibacterial activity against gram-negative Klebsiella pneumoniae KP457 harboring blacTX-M-15 extended spectrum beta-lactamase gene by CLSI method; summary of the method: as §3
Streptococcus pneumoniae = assay: Antibacterial activity against gram-positive Streptococcus pneumoniae SP160 harboring tet(M) by CLSI method; summary of the method: as §3
Staphylococcus aureus [13] = assay: Antibacterial activity against gram-positive Staphylococcus aureus SA101 by CLSI method; summary of the method: as §1
Staphylococcus aureus [14] = assay: Antibacterial activity against gram-positive Staphylococcus aureus SA158 harboring tet(K) by CLSI method; summary of the method: as §3
Pseudomonas aeruginosa [15] = assay: Antibacterial activity against Pseudomonas aeruginosa PA694 in CD-1 mouse model of thigh infection administered as iv bid for 2 to 12 hrs of post-infection measured after 24 hrs
Summary of the method: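 Female specific-pathogen-free CD-1 mice (22 ± 2 g), groups of 5, inoculated intramuscularly into right thigh with 3-5 x 10^6 CFU/mouse P. aeruginosa PA694 (UTI isolate). IV dosing at 5, 15 and 40 mg/kg at 2 and 12 h post-infection. Thigh muscle harvested at 24 h, homogenized in PBS pH 7.4, plated on Brain Heart Infusion agar + 0.5% charcoal; CFU/g thigh vs untreated controls; Mann-Whitney.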

Enterococcus faecium = assay: Antibacterial activity against gram-positive Enterococcus faecium EFm404 harboring tet(M) by CLSI method; summary of the method: as §3
Pseudomonas aeruginosa [16] = assay: Antibacterial activity against Pseudomonas aeruginosa PA1145 in BALB/c mouse model of lung infection administered as iv bid for 2 to 12 hrs of post-infection measured after 24 hrs
Summary of the method: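 Female BALB/c mice (18–20 g) infected intranasally with ~2 x 10^7 CFU/mouse P. aeruginosa PA1145 (cystic fibrosis isolate) under light anesthesia. Dosing at 2 and 12 h post-infection, IV (compound, tigecycline, amikacin) or intranasal (tobramycin); n = 6 per group. Lungs harvested 24 h after treatment start, homogenized, plated on MacConkey agar, 37 °C overnight; CFU/g lung; Mann-Whitney vs T = 0 h or 24 h controls.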

Pseudomonas aeruginosa [17] = assay: Antibacterial activity against Pseudomonas aeruginosa PA694 in CD-1 mouse model of thigh infection assessed as reduction in log10CFU per gram of thigh at 40 mg/kg, iv bid administered 2 to 12 hrs of post-infection measured after 24 hrs relative to untreated control; summary of the method: as §4
Enterobacter cloacae = assay: Antibacterial activity against gram-negative Enterobacter cloacae EC1603 harboring tet(A) by CLSI method; summary of the method: as §3
Acinetobacter baumannii = assay: Antibacterial activity against gram-negative Acinetobacter baumannii AB250 by CLSI method; summary of the method: as §1

CN(C)[C@@H]1C(O)=C(C(N)=O)C(=O)[C@@]2(O)C(O)=C3C(=O)c4c(O)cc([C@@H]5CCCN5)c(C(F)(F)F)c4C[C@H]3C[C@@H]12
MIC (Proteus mirabilis): 0.5 µg/mL (≈ 0.907 µM) | Activity (Pseudomonas aeruginosa [1]): 1.7 deltalog10CFU | MIC (Pseudomonas aeruginosa [2]): 4 µg/mL (≈ 7.25 µM) | MIC (Escherichia coli [3]): 2 µg/mL (≈ 3.63 µM) | Activity (Pseudomonas aeruginosa [4]): 0.4 deltalog10CFU | Activity (Pseudomonas aeruginosa [5]): 3.7 deltalog10CFU | MIC (Enterococcus faecalis): 1 µg/mL (≈ 1.81 µM) | MIC [6]: 1 µg/mL (≈ 1.81 µM) | Activity (Pseudomonas aeruginosa [7]): 0.9 deltalog10CFU | Activity (Pseudomonas aeruginosa [8]): Dose-dependent effect | MIC (Escherichia coli [9]): ≤ 0.0156 µg/mL | MIC (Burkholderia cenocepacia): 8 µg/mL (≈ 14.5 µM) | MIC (Staphylococcus aureus [10]): 4 µg/mL (≈ 7.25 µM) | Activity (Pseudomonas aeruginosa [11]): Dose-dependent effect | Activity (Pseudomonas aeruginosa [12]): 2.3 deltalog10CFU | MIC (Klebsiella pneumoniae): 0.125 µg/mL (≈ 0.227 µM) | MIC (Streptococcus pneumoniae): ≤ 0.0156 µg/mL | MIC (Staphylococcus aureus [13]): 0.0625 µg/mL (≈ 0.113 µM) | MIC (Staphylococcus aureus [14]): ≤ 0.0156 µg/mL | MIC (Pseudomonas aeruginosa [15]): 4 µg/mL (≈ 7.25 µM) | MIC (Enterococcus faecium): 0.25 µg/mL (≈ 0.453 µM) | MIC (Pseudomonas aeruginosa [16]): 2 µg/mL (≈ 3.63 µM) | Activity (Pseudomonas aeruginosa [17]): 1.9 deltalog10CFU | MIC (Enterobacter cloacae): 8 µg/mL (≈ 14.5 µM) | MIC (Acinetobacter baumannii): 2 µg/mL (≈ 3.63 µM)
